Key:
[1] = Anticancer activity against human DU145 cells assessed as inhibition of cell growth after 72 hrs by MTT assay; type: functional, cell-based; conditions: DU-145, 72 h
Method in brief: (§1)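 MTT assay at 3,000 cells/well. Cells treated with DMSO or seven concentrations from 0.5 to 50 µM for 24, 48 or 72 h. MTT added 3 h before the end point; formazan dissolved in DMSO and read at 570 and 630 nm. IC50 is the concentration giving 50% growth inhibition. Media: PANC-1, BxPC3 and 1205Lu in DMEM; DU145 and A549 in RPMI 1640; HT29, HCT116 and RKO in McCoy's 5A, all with 10% FBS and pen/strep, at 37 °C and 5% CO2.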

[2] = Anticancer activity against human PANC1 cells assessed as inhibition of cell growth after 48 hrs by MTT assay; type: functional, cell-based; conditions: PANC-1, 48 h; method in brief: as §1
[3] = test system: HCT-116; assay: Induction of apoptosis in human HCT116 cells assessed as early apoptotic cells at 5 uM after 24 hrs by annexin-V staining based flow cytometry analysis (reference value: 7.84%); type: functional
[4] = test system: HCT-116; assay: Induction of apoptosis in human HCT116 cells assessed as late apoptotic cells at 2.5 uM after 24 hrs by caspase3/7 reagent based flow cytometry (reference value: 2.28%); type: functional
[5] = Induction of cell death in human HCT116 cells at 2.5 uM after 24 hrs by calcein-AM and ethidium homodimer-1 staining based flow cytometry analysis (reference value: 1.1%); type: functional, HCT-116
[6] = test system: HCT-116; assay: Induction of apoptosis in human HCT116 cells assessed as late apoptotic cells at 2.5 uM after 24 hrs by annexin-V staining based flow cytometry analysis (reference value: 1.06%); type: functional
[7] = test system: RKO; assay: Anticancer activity against human RKO cells assessed as inhibition of cell growth after 72 hrs by MTT assay; type: functional, cell-based; method in brief: as §1
[8] = test system: HCT-116; assay: Induction of apoptosis in human HCT116 cells assessed as necrotic cells at 2.5 uM after 24 hrs by annexin-V staining based flow cytometry analysis (reference value: 0.72%); type: functional
[9] = Anticancer activity against human DU145 cells assessed as inhibition of cell growth after 48 hrs by MTT assay; type: functional, cell-based; conditions: DU-145, 48 h; method in brief: as §1
[10] = Anticancer activity against human HCT116 cells assessed as inhibition of cell growth after 24 hrs by MTT assay; type: functional, cell-based; conditions: HCT-116, 24 h; method in brief: as §1
[11] = Anticancer activity against human 1205 Lu cells assessed as inhibition of cell growth after 24 hrs by MTT assay; type: functional, cell-based; method in brief: as §1
[12] = test system: HCT-116; assay: Induction of apoptosis in human HCT116 cells assessed as viable cells at 5 uM after 24 hrs by caspase3/7 reagent based flow cytometry (reference value: 88.4%); type: functional; conditions: HCT-116, 24 h, read-out: Activity
[13] = test system: A549; assay: Anticancer activity against human A549 cells assessed as inhibition of cell growth after 48 hrs by MTT assay; type: functional, cell-based; conditions: A549, 48 h; method in brief: as §1
[14] = Anticancer activity against human HCT116 cells assessed as inhibition of cell growth after 72 hrs by MTT assay; type: functional, cell-based; conditions: HCT-116, 72 h; method in brief: as §1
[15] = test system: HCT-116; assay: Potency index, ratio IC50 of 5-FU to IC50 of compound for anticancer activity against human HCT116 cells; type: functional
Method in brief: (§2)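 Colon lines (McCoy's 5A, 10% FBS, penicillin/streptomycin, 37 °C, 5% CO2) seeded at 3,000 cells/well and exposed 24, 48 or 72 h to DMSO or seven concentrations across 0.5–50 µM. MTT added 3 h before end; formazan dissolved in DMSO, absorbance read at 570 and 630 nm. IC50 (50% growth inhibition) from curve fitting; index is the 5-FU IC50 divided by the compound IC50.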

[16] = test system: HCT-116; assay: Induction of apoptosis in human HCT116 cells assessed as early apoptotic cells at 1 uM after 24 hrs by annexin-V staining based flow cytometry analysis (reference value: 7.84%); type: functional
[17] = test system: HCT-116; assay: Reduction in Bcl2 level in human HCT116 cells after 24 hrs by western blot analysis; type: functional, cell-based
Method in brief: (§3)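 HCT116 cells (6 × 10^5/well) treated with rising concentrations for 24 h. Lysed in RIPA with phosphatase and protease inhibitors and PMSF, cleared at 15,000 g for 10 min. Lysates resolved by SDS-PAGE, transferred to PVDF, probed overnight in the cold with primary antibodies, then peroxidase-linked secondary for 1–4 h at room temperature, detected by ECL; β-actin antibody used.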

[18] = test system: HCT-116; assay: Decrease in number of viable cells in human HCT116 cells at 1 uM after 24 hrs by calcein-AM and ethidium homodimer-1 staining based flow cytometry analysis (reference value: 94.9%); type: functional
[19] = test system: HCT-116; assay: Induction of apoptosis in human HCT116 cells assessed as late apoptotic cells at 1 uM after 24 hrs by caspase3/7 reagent based flow cytometry (reference value: 2.28%); type: functional
[20] = Anticancer activity against human 1205 Lu cells assessed as inhibition of cell growth after 48 hrs by MTT assay; type: functional, cell-based; method in brief: as §1
[21] = Anticancer activity against human PANC1 cells assessed as inhibition of cell growth after 72 hrs by MTT assay; type: functional, cell-based; conditions: PANC-1, 72 h; method in brief: as §1
[22] = test system: HT-29; assay: Potency index, ratio IC50 of 5-FU to IC50 of compound for anticancer activity against human HT-29 cells; type: functional; method in brief: as §2
[23] = test system: HCT-116; assay: Reduction of XIAP level in human HCT116 cells after 24 hrs by western blot analysis; type: functional, cell-based; method in brief: as §3
[24] = test system: HCT-116; assay: Induction of apoptosis in human HCT116 cells assessed as viable cells at 1 uM after 24 hrs by caspase3/7 reagent based flow cytometry (reference value: 88.4%); type: functional; conditions: HCT-116, 24 h, read-out: Activity
[25] = test system: HT-29; assay: Anticancer activity against human HT-29 cells assessed as inhibition of cell growth after 24 hrs by MTT assay; type: functional, cell-based; conditions: HT-29, 24 h; method in brief: as §1
[26] = Anticancer activity against human BxPC3 cells assessed as inhibition of cell growth after 48 hrs by MTT assay; type: functional, cell-based; conditions: BXPC-3, 48 h; method in brief: as §1
[27] = test system: HCT-116; assay: Induction of apoptosis in human HCT116 cells assessed as viable cells at 1 uM after 24 hrs by annexin-V staining based flow cytometry analysis (reference value: 90.38%); type: functional; conditions: HCT-116, 24 h, read-out: Activity
[28] = test system: HCT-116; assay: Decrease in number of viable cells in human HCT116 cells at 5 uM after 24 hrs by calcein-AM and ethidium homodimer-1 staining based flow cytometry analysis (reference value: 94.9%); type: functional
[29] = test system: A549; assay: Anticancer activity against human A549 cells assessed as inhibition of cell growth after 72 hrs by MTT assay; type: functional, cell-based; conditions: A549, 72 h; method in brief: as §1
[30] = Induction of cell death in human HCT116 cells at 1 uM after 24 hrs by calcein-AM and ethidium homodimer-1 staining based flow cytometry analysis (reference value: 1.1%); type: functional, HCT-116

Br.Br.N=C(N)[Se]Cc1nc2ccccc2nc1C[Se]C(=N)N
IC50 [1]: 1000 nM
IC50 [2]: 2900 nM
Activity [3]: 39.02%
Activity [4]: 5.72%
Activity [5]: 5.1%
Activity [6]: 11.64%
IC50 [7]: 2500 nM
Activity [8]: 0.58%
IC50 [9]: 2800 nM
IC50 [10]: 2900 nM
IC50 [11]: 3300 nM
viability at 5 µM [12]: 16.1%
IC50 [13]: 2000 nM
IC50 [14]: 700 nM
Ratio IC50 [15]: >50
Activity [16]: 19.44%
Activity [17]: Dose-dependent effect
Activity [18]: 96.9%
Activity [19]: 2.64%
IC50 [20]: 2800 nM
IC50 [21]: 2000 nM
Ratio IC50 [22]: >50
Activity [23]: Dose-dependent effect
viability at 1 µM [24]: 87%
IC50 [25]: 5000 nM
IC50 [26]: 2900 nM
viability at 1 µM [27]: 78.1%
Activity [28]: 73.4%
IC50 [29]: 1000 nM
Activity [30]: 0.7%
